Sampled rows, rich in hits. Any-hit rate of the full collection: about 4.1%.
MrgX1 PAM = human MrgX1 positive allosteric modulation, primary screen. Q96LB2. MrgX1-HEK293, Fluo-4 calcium flux, FDSS; stronger effect = higher value. B-score at 10 µM. hit rate 0.63% among 310,000;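 active = plate-corrected calcium response at least 3 library SD above typical, normal starting fluorescence, not activating the receptor alone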;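 also: compound read alongside a low EC10 to EC30 dose of BAM8-22 agonist; peak minus trough fluorescence over baseline measured at the second addition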
Target sequence (Q96LB2 whole entry, looked up): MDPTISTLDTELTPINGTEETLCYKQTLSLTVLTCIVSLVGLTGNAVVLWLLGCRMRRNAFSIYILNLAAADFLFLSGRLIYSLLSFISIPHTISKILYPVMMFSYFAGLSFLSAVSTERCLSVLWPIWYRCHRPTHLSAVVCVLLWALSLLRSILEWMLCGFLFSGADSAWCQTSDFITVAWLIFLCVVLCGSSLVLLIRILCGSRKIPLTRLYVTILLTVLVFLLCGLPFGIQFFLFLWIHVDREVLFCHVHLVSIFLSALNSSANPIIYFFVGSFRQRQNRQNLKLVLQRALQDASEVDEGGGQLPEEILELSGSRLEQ
RGS4 inh = human RGS4 inhibition | P49798 | hit rate 0.45% among 310,000 | AID 463165 | HEK293 M3R/RGS4 inducible, Fluo-4 calcium flux; stronger effect = higher value; triggered by carbachol at its EC20 | B-score at 10 µM;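 active = B-score, a plate-corrected calcium signal, over three deviations above library mean, with baseline fluorescence within five deviations of library mean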;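 also: RGS4 expression induced by doxycycline in cells with stable M3 receptor; B-score is computed from the integrated fluorescence ratio over baseline after carbachol; higher B-score means a larger calcium signal and so more RGS4 inhibition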
Target sequence (P49798 whole entry, looked up): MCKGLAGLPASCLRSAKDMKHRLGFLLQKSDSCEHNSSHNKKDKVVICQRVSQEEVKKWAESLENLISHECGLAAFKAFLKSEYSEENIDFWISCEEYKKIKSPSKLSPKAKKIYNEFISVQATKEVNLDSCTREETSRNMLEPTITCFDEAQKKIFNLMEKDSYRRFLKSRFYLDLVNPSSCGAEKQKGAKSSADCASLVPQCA
MrgX1 antag = antagonists of human MrgX1 receptor; Q96LB2; MRGX1-HEK293 calcium flux, Fluo-4, BAM8-22 antagonism; stronger effect = lower value; B-score at 10 µM; hit rate 1.3% among 310,000; AID 588676;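 active = calcium-response B-score plate-corrected more than 3 library SD below zero, starting fluorescence within 5 deviations, no agonist response on first addition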;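 also: peak minus trough fluorescence over baseline after final BAM8-22 challenge near maximal dose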
MrgX1 agonist = activates human MrgX1 receptor signaling; MrgX1-HEK293 cells, Fluo-4 calcium fluorescence, agonist mode; stronger effect = higher value; hit rate 0.44% among 310,000; Q96LB2; B-score at 10 µM;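 active = calcium response B-score plate-corrected fluorescence ratio at least 3 library SD, with starting fluorescence B-score inside 5 SD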
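Test system: Stable human MrgX1 HEK293 cell line | Schedule: Overnight plating before 1 h dye loading | Read-out basis: Baseline-normalised fluorescence change ratio, B-scored | Detection: Kinetic calcium dye fluorescence, Fluo-4 NW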
Kir21 block = inhibitors of mouse Kir2.1 inward-rectifier potassium channel. hit rate 0.85% among 310,000. HEK293-Kir2.1, FluxOR thallium flux fluorescence; stronger effect = lower value. B-score at 10 µM. AID 1672;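 active = fluorescence ratio B-score at or below minus 3 SD of library scores, with starting-brightness B-score within 2 SD, cut at about -4.2 in these data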;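 also: channel flux triggered by added potassium and thallium sulfate stimulus; B-score of peak minus minimum fluorescence over baseline after thallium stimulus; more negative B-score means stronger Kir2.1 block with less thallium influx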
RGS4 act = RGS4 potentiation or activation; HEK293 M3R/inducible RGS4, carbachol calcium flux Fluo4; stronger effect = lower value; B-score at 10 µM; hit rate 0.92% among 310,000; AID 463111;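 active = B-score of the integrated calcium signal more than 4 SD below the library mean, with starting fluorescence not abnormally high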;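 also: negative B-score means reduced calcium response which marks RGS4 activation or potentiation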
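System: HEK293 FlpIn-TREx cells, stable M3R, doxycycline-inducible RGS4. Timing: overnight RGS4 induction, 30 min dye load 37 °C, 20 min compound RT. Also added: carbachol, ECmax concentration. Measured by: Fluo4 fluorescence kinetic imaging of calcium. Evaluation: integrated calcium ratio converted to B score.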
RGS4 inh valid = validation of RGS4 inhibitors; calcium response, % at 10 µM; shares compounds with RGS4 inh; hit rate 65% among 1,700; HEK293 M3R/RGS4, carbachol calcium Fluo-4 fluorescence; carbachol added at its EC20; 0 = buffer wells, 100 = carbachol control;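 active = duplicate-averaged calcium response above the buffer-only control mean plus 5 SD of those controls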;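 also: integrated fluorescence ratio F max minus min over baseline F0; higher response in RGS4-induced cells means RGS4 inhibition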
RGS4 uninduced = checks RGS4 inhibitor effects in non-induced HEK293 M3R cells; carbachol calcium Fluo-4; submaximal (EC20) carbachol stimulus; buffer wells 0%, carbachol control wells 100%; hit rate 20% among 1,900; activity (percent), % at 10 µM; shares compounds with RGS4 inh; AID 493000; call rule not given here;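 also: RGS4 induction absent so cells express M3R without RGS4; higher means more calcium signal and flags a non-specific hit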
M3R basal Ca ctr = second counter-screen for RGS4 inhibitors: non-induced cells without carbachol; calcium response (agonist-mode artifact), % at 10 µM; AID 493001; HEK293 M3R/RGS4 non-induced, Fluo-4 calcium, no carbachol; normalised: buffer wells 0%, carbachol wells 100%; hit rate 22% among 1,900; shares compounds with RGS4 inh;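 active = duplicate-averaged calcium rise in uninduced cells above buffer wells' mean plus 5 SD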
Numbers without * were called inactive.

Results for CN1C(=O)/C(=C/c2cccc([N+](=O)[O-])c2)C(=O)N1c1ccccc1 ?
MrgX1 PAM: inactive; RGS4 inh: 36*; MrgX1 antag: inactive; MrgX1 agonist: inactive; Kir21 block: -1.5; RGS4 act: inactive; RGS4 inh valid: 44%*; RGS4 uninduced: 37%*; M3R basal Ca ctr: inactive

Results for COc1ccc(C(C(=O)Nc2ccc(C(C)C)cc2)N(C)C(=O)c2ccc(=O)[nH]c2)cc1 (stereo unspecified) ?
MrgX1 PAM: inactive; RGS4 inh: inactive; MrgX1 antag: inactive; MrgX1 agonist: inactive; Kir21 block: 1; RGS4 act: inactive

What do the screens show for `O=C(NNC(=O)c1cccc(S(=O)(=O)N2CCN(c3ccccc3)CC2)c1)c1ccc(Cl)cc1`?
MrgX1 PAM: inactive; RGS4 inh: inactive; MrgX1 antag: inactive; MrgX1 agonist: inactive; Kir21 block: -4.2; RGS4 act: inactive

What do the screens show for `CN(c1ccccc1)S(=O)(=O)c1cc(Cl)ccc1Cl`?
MrgX1 PAM: inactive; RGS4 inh: inactive; MrgX1 antag: inactive; MrgX1 agonist: inactive; Kir21 block: -1.6; RGS4 act: inactive

What do the screens show for `O=C(NCCc1ccccc1)C1CCN(S(=O)(=O)c2ccccc2)CC1`?
MrgX1 PAM: inactive; RGS4 inh: inactive; MrgX1 antag: inactive; MrgX1 agonist: inactive; Kir21 block: 2.5; RGS4 act: inactive

What do the screens show for `O=C(/C=C/c1ccc([N+](=O)[O-])cc1)c1cccs1`?
MrgX1 PAM: inactive; RGS4 inh: 12*; MrgX1 antag: inactive; MrgX1 agonist: inactive; Kir21 block: -0.48; RGS4 act: inactive; RGS4 inh valid: 8.0%*; RGS4 uninduced: 38%*; M3R basal Ca ctr: inactive

What do the screens show for `Cc1ccccc1NC(=O)C1c2cccc[n+]2CC(=O)N1Cc1ccc2c(c1)OCO2` (stereo unspecified)?
MrgX1 PAM: inactive; RGS4 inh: inactive; MrgX1 antag: inactive; MrgX1 agonist: inactive; Kir21 block: 1.3; RGS4 act: inactive

Results for Cc1ccccc1NC(=O)C(=Cc1ccc(C(=O)O)cc1)C(=O)Nc1ccccc1C ?
RGS4 inh: 10*; Kir21 block: -3.1; RGS4 act: inactive; RGS4 inh valid: 53%*; RGS4 uninduced: inactive; M3R basal Ca ctr: inactive

Results for O=[n+]1cc(-c2cccc3ccccc23)n([O-])c2c1CCC2 ?
MrgX1 PAM: inactive; RGS4 inh: 4.9*; MrgX1 antag: inactive; MrgX1 agonist: inactive; Kir21 block: -0.23; RGS4 act: inactive; RGS4 inh valid: inactive; RGS4 uninduced: inactive; M3R basal Ca ctr: inactive

How did O=C(CSc1ccc(Cl)cc1)OCc1nnc(-c2ccccc2)o1 do in these assays?
MrgX1 PAM: inactive; RGS4 inh: inactive; MrgX1 antag: inactive; MrgX1 agonist: inactive; Kir21 block: -0.74; RGS4 act: inactive

What do the screens show for `Cc1nn(C)c(C(=O)NNC(=S)NC2CCCCC2)c1Br`?
MrgX1 PAM: inactive; RGS4 inh: 8.5*; MrgX1 antag: inactive; MrgX1 agonist: inactive; Kir21 block: -0.5; RGS4 act: inactive; RGS4 inh valid: 23%*; RGS4 uninduced: 32%*; M3R basal Ca ctr: inactive

Results for Cn1c(=O)n(Cc2ccccc2)c2ccccc21 ?
MrgX1 PAM: inactive; RGS4 inh: inactive; MrgX1 antag: inactive; MrgX1 agonist: inactive; Kir21 block: 0.97; RGS4 act: inactive

Results for COc1ccc(C2CC(C)=NN2C=O)cc1OC (stereo unspecified) ?
MrgX1 PAM: inactive; RGS4 inh: inactive; MrgX1 antag: inactive; MrgX1 agonist: inactive; Kir21 block: 2.3; RGS4 act: inactive

Results for Cc1ccc(NCC(=O)N/N=C/c2cc(O)ccc2[N+](=O)[O-])cc1 ?
MrgX1 PAM: inactive; RGS4 inh: 5.2*; MrgX1 antag: inactive; MrgX1 agonist: inactive; Kir21 block: 1.3; RGS4 act: inactive; RGS4 inh valid: inactive; RGS4 uninduced: inactive; M3R basal Ca ctr: inactive

Results for CC(C)(C)OC(=O)N[C@@H](Cc1ccccc1)C(=O)N1CCC(C(=O)N[C@@H](CCC(N)=O)C(=O)O)CC1 ?
MrgX1 PAM: inactive; RGS4 inh: inactive; MrgX1 antag: inactive; MrgX1 agonist: inactive; Kir21 block: -1.4; RGS4 act: inactive

Results for NC1=NC(c2ccc(F)cc2)n2c(nc3ccccc32)N1 (stereo unspecified) ?
MrgX1 PAM: inactive; RGS4 inh: inactive; MrgX1 antag: inactive; MrgX1 agonist: inactive; Kir21 block: -1.6; RGS4 act: inactive

What do the screens show for `Cc1ccc(N(CN2C(=O)C3C4CCC(C4)C3C2=O)C(=O)c2ccco2)cc1` (stereo unspecified)?
MrgX1 PAM: inactive; RGS4 inh: inactive; MrgX1 antag: inactive; MrgX1 agonist: inactive; Kir21 block: 1.1; RGS4 act: inactive

How did CCOC(=O)CSC1=C(C#N)C(c2ccc3c(c2)OCO3)CC(=O)N1 (stereo unspecified) do in these assays?
MrgX1 PAM: inactive; RGS4 inh: inactive; MrgX1 antag: inactive; MrgX1 agonist: inactive; Kir21 block: -1.1; RGS4 act: inactive

How did Cc1ccc(NC(=O)CS(=O)(=O)c2cn(C)c3ccccc23)c(C)c1 do in these assays?
MrgX1 PAM: inactive; RGS4 inh: inactive; MrgX1 antag: inactive; MrgX1 agonist: inactive; Kir21 block: 0.19; RGS4 act: inactive

Results for COc1ccc(C(=O)/C=C/c2cc(C(=O)O)cc3c2OCOC3)c(O)c1 ?
MrgX1 PAM: inactive; RGS4 inh: 24*; MrgX1 antag: inactive; MrgX1 agonist: inactive; Kir21 block: 0.95; RGS4 act: inactive; RGS4 inh valid: 64%*; RGS4 uninduced: 70%*; M3R basal Ca ctr: inactive
